Experimental findings from ChEMBL document CHEMBL1123644, “Potential antitumor agents. 53. Synthesis, DNA binding properties, and biological activity of perimidines designed as "minimal" DNA-intercalating agents” (J Med Chem, 1987) are described below.

Data set [1] deals with P388. Kind of data set: Optimal dose administered intraperitoneally as a solution in 0.1 mL of 30% v/v ethanol-water on days 1,5 and 9 after intraperitoneal inoculation of 10 e6 P388 leukemia cells. The class given is functional, Mus musculus.
The subject of a further data set is L1210. Kind of data set: In vitro growth inhibition of murine leukemia L1210 cells after 40 hours exposure. The data set is classed as functional, cell-based. The settings on record: Mus musculus, L1210, 40 h.
The test system of data set [2] is P388. Kind of data set: Percent increase in life span of drug treated tumor( P388 leukemia cells)-bearing animal compared to that of untreated tumor bearing control when treated at optimal dose; NA means not active compound inactive at all dose levels up to toxic ones. The data set is classed as functional. As to conditions: Mus musculus.
Data set [3] is described as follows: The pKa value spectrophotometrically in water at 25 degree Centigrade. The class given is physicochemical.
Data set [4] has as its system P388. Description: Optimal dose administered intraperitoneally as a solution in 0.1 mL of 30% v/v ethanol-water on days 1,5 and 9 after intraperitoneal inoculation of 10 e6 P388 leukemia cells; ND means no data. The data set is classed as functional, Mus musculus.
For data set [5], the system named is P388. Description: Percent increase in life span of drug treated tumor( P388 leukemia cells)-bearing animal compared to that of untreated tumor bearing control when treated at optimal dose. The data set is classed as functional, Mus musculus.
For data set [6], the system named is Nucleic Acid. Kind of data set: The compound was tested for DNA (from Escherichia coli plasmid pNZ116 ) binding constant to poly[d(G-C)] determined by ethidium bromide displacement. The class given is nucleic-acid assay. In short, it runs like this:
(§1)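 Binding constants to poly[d(A-T)] and poly[d(G-C)] were determined by ethidium bromide displacement.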

Data set [7] concerns Nucleic Acid. Kind of data set: The compound was tested for DNA (from Escherichia coli plasmid pNZ116 ) binding constant to poly[d(A-T)] determined by ethidium bromide displacement. The data set is classed as nucleic-acid assay. In short, it runs like this:
as §1

For data set [8], the system named is P388. Description: Percent increase in life span of drug treated tumor( P388 leukemia cells)-bearing animal compared to that of untreated tumor bearing control when treated at optimal dose; Compound inactive at all dose levels up to toxic ones. The settings on record: Mus musculus. The data set is classed as functional.
The subject of data set [9] is P388. Description: Percent increase in life span of drug treated tumor( P388 leukemia cells)-bearing animal compared to that of untreated tumor bearing control when treated at optimal dose; NA means not active. As to conditions: Mus musculus. The data set is classed as functional.

Activity calls are given as the source filed them. The rule behind the calls is not given here.

Turning to `CN(C)CCCN1C=Nc2cccc3cccc1c23`, the OD in the data set on P388 [1] was found to be 150 mg/kg/day. The IC50 (usually the concentration that inhibits the measured activity by half) with L1210 is 15300 nM. In the data set with P388 [2], the ILS (as a rule, the gain in survival time of treated over control animals, in per cent) was “inactive”. In addition, the pKa (commonly the negative logarithm of the acid dissociation constant) in [3] stood at 5.1.
Consider `CN(C)CCCNC1=Nc2cccc3cccc(c23)N1`, for which, in the data set with L1210, half-maximal inhibition (IC50) was put at 4000 nM.
In the data set on P388 [4], `CN(C)CCN1C(=O)c2cccc3cccc(c23)C1=O` returned an OD of 150 mg/kg/day. Moreover, in the data set with L1210, 1600 nM corresponded to half-maximal inhibition (IC50). The compound further registered an ILS in the data set on P388 [5] of 31%. Further, the Log K was 5.87 with Nucleic Acid [6] and 5.46 in the data set with Nucleic Acid [7].
Take `CN(C)CCNC(=O)C1=Nc2cccc3cncc(c23)N1`: in the data set with P388 [1], the OD was 65 mg/kg/day. In the data set on L1210, this compound showed an IC50 of 21700 nM. Also, the ILS result in the data set with P388 [8] was “inactive”. The Log K with Nucleic Acid [6] was found to be 5.88; in the data set on Nucleic Acid [7], 5.71.
As to `CN(C)CCCCN1C=Nc2cccc3cccc1c23`, the IC50 in the data set with L1210 came out at 2200 nM. The compound further displayed a pKa in [3] of 5.3.
In the data set on L1210, `CN(C)CCCSC1=Nc2cccc3cccc(c23)N1` had a half-inhibitory concentration (IC50) of 5700 nM.
The same measure, in the same setting: the value for `O=C(NCCN1CCCCC1)C1=Nc2cccc3cccc(c23)N1` was 1300 nM; that for `O=C(NCCN1CCOCC1)C1=Nc2cccc3cccc(c23)N1` was 14100 nM.
Turning to `CN(C)CCNC(=O)CC1=Nc2cccc3cccc(c23)N1`, the OD in the data set on P388 [1] was found to be 65 mg/kg/day. Further, in the data set with P388 [9], the ILS entry was “inactive”. Half-maximal inhibition in the data set with L1210 (IC50) required 16700 nM. Also, the Log K in the data set on Nucleic Acid [6] worked out at 5.88; with Nucleic Acid [7] it was 5.74.
Compound `CN(C)CCNC1=Nc2cccc3cccc(c23)N1` returned an OD in the data set with P388 [1] of 65 mg/kg/day. In the data set with L1210, this compound came in with an IC50 of 2500 nM. In the data set on P388 [8], the ILS result was “inactive”. Moreover, the Log K came to 5.9 in the data set with Nucleic Acid [6] and 5.77 in the data set on Nucleic Acid [7].
As to `CN(C)CCCNC(=O)C1=Nc2cccc3cccc(c23)N1`, it took 870 nM to reach half-maximal inhibition in the data set on L1210 (IC50).
As to `CN(C)CCNC(=O)C1=Nc2cccc3cccc(c23)N1`, the OD in the data set with P388 [1] turned out to be 150 mg/kg/day. Further, half-maximal inhibition in the data set on L1210 (IC50) was put at 440 nM. Besides, the ILS result in the data set on P388 [8] is “inactive”. The Log K with Nucleic Acid [6] and with Nucleic Acid [7] was 6.51 each time. In addition, the pKa in data set [3] amounted to 1.74.
For the compound `CN(C)CCCNC(=O)CC1=Nc2cccc3cccc(c23)N1`, the IC50 in the data set with L1210 was greater than 21000 nM.
For the compound `CN(C)CCN1C=Nc2cccc3cccc1c23`, the OD with P388 [1] was 150 mg/kg/day. Further, in the data set with L1210, the IC50 was 20000 nM. The ILS entry in the data set on P388 [8] was “inactive”. The Log K in the data set with Nucleic Acid [6] is 5.31; in the data set on Nucleic Acid [7], 5.17. This compound also registered a pKa in data set [3] of 4.64.
Compound `CN(C)CCCCNC(=O)C1=Nc2cccc3cccc(c23)N1` yielded an IC50 in the data set with L1210 of 1500 nM.
The compound `CN(C)CCSC1=Nc2cccc3cccc(c23)N1` came in with an OD in the data set on P388 [1] of 150 mg/kg/day. Also, half-maximal inhibition in the data set on L1210 (IC50) was put at 1800 nM. Besides, the ILS result in the data set on P388 [8] was “inactive”. For the same compound, the results for the Log K with Nucleic Acid [6] and in the data set with Nucleic Acid [7] were 6.1 and 5.78, respectively. The pKa in [3] was 2.66.
In the case of `CCN(CC)CCNC(=O)C1=Nc2cccc3cccc(c23)N1`, in the data set on L1210, the IC50 amounted to 1100 nM.
In the data set on L1210, `CN(C)CCCCN1C(=O)c2cccc3cccc(c23)C1=O` returned a half-maximal inhibitory concentration (IC50) of 1900 nM.
